According to ChEMBL document CHEMBL1138358, “Synthesis and in vivo antitumor evaluation of 2-methoxyestradiol 3-phosphate, 17-phosphate, and 3,17-diphosphate” (J Med Chem, 2007):

Key:
HCT-116 = assay: Cytotoxicity against human HCT116 cells; format: functional
SF-539 = assay: Cytotoxicity against human SF539 cells; format: functional
UACC-62 = assay: Cytotoxicity against human UACC62 cells; format: functional
SN12C = assay: Cytotoxicity against human SN12C cells; format: functional
MDA-MB-435 = assay: Cytotoxicity against human MDA-MB-435 cells; format: functional
[1] = Drug level in Sprague-Dawley rat plasma at 1 mg/kg, iv after 5 mins; format: ADME, organism-based; parameters: dose 1 mg/kg, route intravenous
Procedure, shortened: (§1)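 Jugular-cannulated Sprague–Dawley rats were fasted overnight and given a single tail-vein dose in 45% (w/v) hydroxypropyl-β-cyclodextrin in water (0.5 mg/mL, 2 mL/kg). K-EDTA blood was drawn via the cannula and the plasma was frozen below −20 °C. Plasma was acidified with formic acid and analysed by negative-ion ESI LC-MS/MS (MRM). Standard curves were spiked into rat plasma.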

[2] = Drug level in Sprague-Dawley rat plasma at 1 mg/kg, iv after 15 mins; format: ADME, organism-based; parameters: dose 1 mg/kg, route intravenous; procedure, shortened: as §1
[3] = Drug level in Sprague-Dawley rat plasma at 1 mg/kg, iv after 30 mins; format: ADME, organism-based; parameters: dose 1 mg/kg, route intravenous; procedure, shortened: as §1
[4] = Drug level in Sprague-Dawley rat plasma at 1 mg/kg, iv after 60 mins; format: ADME, organism-based; parameters: dose 1 mg/kg, route intravenous; procedure, shortened: as §1
[5] = Drug level in Sprague-Dawley rat plasma at 1 mg/kg, iv after 120 mins; format: ADME, organism-based; parameters: dose 1 mg/kg, route intravenous; procedure, shortened: as §1
Plasma [6] = assay: Drug level in Sprague-Dawley rat plasma at 1 mg/kg, iv assessed as 2-methoxyestradiol level after 5 mins; format: ADME, organism-based; parameters: dose 1 mg/kg, route intravenous; conditions: in vivo; procedure, shortened: as §1
Plasma [7] = assay: Drug level in Sprague-Dawley rat plasma at 1 mg/kg, iv assessed as 2-methoxyestradiol level after 15 mins; format: ADME, organism-based; parameters: dose 1 mg/kg, route intravenous; conditions: in vivo, 0.25 h; procedure, shortened: as §1
Plasma [8] = assay: Drug level in Sprague-Dawley rat plasma at 1 mg/kg, iv assessed as 2-methoxyestradiol level after 30 mins; format: ADME, organism-based; parameters: dose 1 mg/kg, route intravenous; conditions: in vivo, 0.5 h; procedure, shortened: as §1
Plasma [9] = assay: Drug level in Sprague-Dawley rat plasma at 1 mg/kg, iv assessed as 2-methoxyestradiol level after 60 mins; format: ADME, organism-based; parameters: dose 1 mg/kg, route intravenous; conditions: in vivo, 1 h; procedure, shortened: as §1
Plasma [10] = assay: Drug level in Sprague-Dawley rat plasma at 1 mg/kg, iv assessed as 2-methoxyestradiol level after 120 mins; format: ADME, organism-based; parameters: dose 1 mg/kg, route intravenous; conditions: in vivo, 2 h; procedure, shortened: as §1
Plasma [11] = assay: Drug level in Sprague-Dawley rat plasma at 1 mg/kg, iv assessed as 2-methoxyestrone level after 5 mins; format: ADME, organism-based; parameters: dose 1 mg/kg, route intravenous; conditions: in vivo; procedure, shortened: as §1
Plasma [12] = assay: Drug level in Sprague-Dawley rat plasma at 1 mg/kg, iv assessed as 2-methoxyestrone level after 15 mins; format: ADME, organism-based; parameters: dose 1 mg/kg, route intravenous; conditions: in vivo, 0.25 h; procedure, shortened: as §1
Plasma [13] = assay: Drug level in Sprague-Dawley rat plasma at 1 mg/kg, iv assessed as 2-methoxyestrone level after 30 mins; format: ADME, organism-based; parameters: dose 1 mg/kg, route intravenous; conditions: in vivo, 0.5 h; procedure, shortened: as §1
Plasma [14] = assay: Drug level in Sprague-Dawley rat plasma at 1 mg/kg, iv assessed as 2-methoxyestrone level after 60 mins; format: ADME, organism-based; parameters: dose 1 mg/kg, route intravenous; conditions: in vivo, 1 h; procedure, shortened: as §1
Plasma [15] = assay: Drug level in Sprague-Dawley rat plasma at 1 mg/kg, iv assessed as 2-methoxyestrone level after 120 mins; format: ADME, organism-based; parameters: dose 1 mg/kg, route intravenous; conditions: in vivo, 2 h; procedure, shortened: as §1
HOP-62 = assay: Cytotoxicity against human HOP62 cells; format: functional
OVCAR-3 = assay: Cytotoxicity against human OVCAR-3 cells; format: functional
DU-145 = assay: Cytotoxicity against human DU145 cells; format: functional
[16] = test system: Lewis lung carcinoma cell line; assay: Antitumor activity against LLC cells inoculated in C57BL/6J mouse assessed as lung weight at 200 mg/kg, ip qd for 12 days; format: functional; conditions: route intraperitoneal
Procedure, shortened: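 LLC cells in exponential growth were harvested by brief trypsinization (0.25% trypsin, 0.02% EDTA, 1 min, 37 °C), washed and resuspended at 5 × 10⁵ cells/mL in Ca²⁺/Mg²⁺-free PBS. Mice were housed under SPF conditions, with 10 per group. From day 3 after tumor cell injection, compound was given ip daily for 12 days. On day 15, mean lung weight was corrected for non-tumor-bearing lung weight. T/C = (A − C)/(B − C) versus vehicle (0.1 mL).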

[17] = test system: Lewis lung carcinoma cell line; assay: Antitumor activity against LLC cells inoculated in C57BL/6J mouse assessed as lung weight at 100 mg/kg, ip qd for 12 days; format: functional; conditions: route intraperitoneal
Procedure, shortened: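 LLC cells in exponential growth were harvested by brief trypsinization (1 min, 37 °C), washed, and resuspended at 5 × 10⁵ cells/mL in Ca²⁺/Mg²⁺-free PBS before injection into SPF-housed mice. From day 3 after injection, groups of 10 mice were dosed ip daily for 12 days. On day 15, mean lung weight was corrected for non-tumor-bearing lung weight. T/C = (A − C)/(B − C).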

concentration at 5 min [1] [ng/mL] | concentration at 0.25 h [2] [ng/mL] | concentration at 0.5 h [3] [ng/mL] | concentration at 1 h [4] [ng/mL] | concentration at 2 h [5] [ng/mL] | Cp (Plasma [6]) [ng/mL] | Cp (Plasma [7]) [ng/mL] | Cp (Plasma [8]) [ng/mL] | Cp (Plasma [9]) [ng/mL] | Cp (Plasma [11]) [ng/mL] | Cp (Plasma [12]) [ng/mL] | SMILES | GI50 (HCT-116) [µM] | GI50 (SF-539) [µM] | GI50 (UACC-62) [µM] | GI50 (SN12C) [µM] | GI50 (MDA-MB-435) [µM] | Cp (Plasma [10]) [ng/mL] | GI50 (HOP-62) [µM] | GI50 (OVCAR-3) [µM] | GI50 (DU-145) [µM] | further results
1320 | 351 | 138 | 21.2 | 6.9 | 34.1 | 15 | 9.2 | 5 | 5 | 5 | COc1cc2c(cc1O)CC[C@@H]1[C@@H]2CC[C@]2(C)[C@@H](OP(=O)(O)O)CC[C@@H]12 | 87.1 | 75.9 | 38 | > 100 | 20 | 5 |  |  |  | Cp (Plasma [13]): 5 ng/mL; Cp (Plasma [14]): 5 ng/mL; Cp (Plasma [15]): 5 ng/mL
 |  |  |  |  |  |  |  |  |  |  | CCOP(=O)(OCC)Oc1cc2c(cc1OC)[C@H]1CC[C@]3(C)[C@@H](OP(=O)(OCC)OCC)CC[C@H]3[C@@H]1CC2 | 20.4 | 19.5 | 11.5 | 16.6 | 56.2 |  | 21.9 | 55 | 13.8 | 
 |  |  |  |  |  |  |  |  |  |  | CCOP(=O)(OCC)O[C@H]1CC[C@H]2[C@@H]3CCc4cc(O)c(OC)cc4[C@H]3CC[C@]12C | 19 | 19.5 | 14.4 | 17.4 | 13.2 |  |  | 15.1 |  | 
 |  |  |  |  |  |  |  |  |  |  | COc1cc2c(cc1OP(=O)(O)O)CC[C@@H]1[C@@H]2CC[C@]2(C)[C@@H](OP(=O)(O)O)CC[C@@H]12 | > 100 |  | > 100 | > 100 | > 100 |  | > 100 | > 100 | > 100 | 
366 | 31.3 | 7.1 | 1.2 | < 1 | 153.4 | 57.3 | 22.3 | 5.3 | 16.3 | 12.7 | COc1cc2c(cc1OP(=O)([O-])O)CC[C@@H]1[C@@H]2CC[C@]2(C)[C@@H](O)CC[C@@H]12.[Na+] | 1.45 | 0.66 | 1.32 | 1.31 | 0.11 | 5 | 0.69 | 0.34 | 2.95 | Activity [16]: 0.23 g; Activity [17]: 0.44 g; Cp (Plasma [13]): 8.8 ng/mL; Cp (Plasma [14]): 2.7 ng/mL; Cp (Plasma [15]): 5 ng/mL
 |  |  |  |  |  |  |  |  |  |  | COc1cc2c(cc1O)CC[C@@H]1[C@@H]2CC[C@]2(C)C(=O)CC[C@@H]12 |  |  |  |  |  | 5 |  |  |  | 

SMILES | concentration at 5 min [1] [ng/mL] | concentration at 0.25 h [2] [ng/mL] | concentration at 0.5 h [3] [ng/mL] | concentration at 1 h [4] [ng/mL] | concentration at 2 h [5] [ng/mL] | Cp (Plasma [6]) [ng/mL] | Cp (Plasma [7]) [ng/mL] | Cp (Plasma [8]) [ng/mL] | Cp (Plasma [9]) [ng/mL] | Cp (Plasma [11]) [ng/mL] | Cp (Plasma [12]) [ng/mL] | GI50 (HCT-116) [µM] | GI50 (SF-539) [µM] | GI50 (UACC-62) [µM] | GI50 (SN12C) [µM] | GI50 (MDA-MB-435) [µM] | Cp (Plasma [10]) [ng/mL] | GI50 (HOP-62) [µM] | GI50 (OVCAR-3) [µM] | GI50 (DU-145) [µM] | further results
COc1cc2c(cc1O)CC[C@@H]1[C@@H]2CC[C@]2(C)[C@@H](O)CC[C@@H]12 [2-METHOXYESTRADIOL] | 764 | 168 | 44.7 | 11.3 | 5 | 764 | 168 | 44.7 | 11.3 | 6.3 | 5 | 0.47 | 0.32 | 0.36 | 0.95 | 0.08 | 5 | 0.7 | 0.21 | 1.8 | Activity [16]: 0.44 g; Cp (Plasma [13]): 5.4 ng/mL; Cp (Plasma [14]): 5 ng/mL; Cp (Plasma [15]): 5 ng/mL
